Assay results: the EternaBench riboswitch data

Test system: MS2 coat protein
Test: apparent Kd, MS2 coat protein; higher = weaker binding; RNA-MaP array
Procedure, shortened: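 Designed RNAs were transcribed in place on an Illumina sequencing chip from sequenced DNA templates. At room temperature and with or without input ligand, they were incubated with fluorescently labeled MS2 coat protein from 1.5 nM to 3 μM, for 0.8–1.5 h at the lowest and 10–20 min at the highest concentrations. Apparent Kd is the median of the binding-curve fits made per cluster, with designs measured on fewer than 10 clusters excluded.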

[1] = designed as: ON switch for flavin mononucleotide, no ligand
[2] = ligand present: flavin mononucleotide, designed as: ON switch for flavin mononucleotide
[3] = designed as: OFF switch for flavin mononucleotide, no ligand
[4] = ligand present: flavin mononucleotide, designed as: OFF switch for flavin mononucleotide

## UCCCAUAUAGUAGGAUAUCUGCUACAUGAGGAUCACCCAUGUCAUAUUUUUUACCAGUCUUAGAUAGAGAAGGACUGUGGACCU
[1]
  apparent Kd: 590 nM
[2]
  apparent Kd: 373 nM

## CGGAAUUCAGGAUAUGGCAUAUCCUACAUGAGGAUCACCCAUGUAUGACCCGUGUGCCGGCCAGAAGGGAACGCUG
[3]
  apparent Kd: 10.8 nM
[4]
  apparent Kd: 12 nM

## CUCGAAUUAUCAGGAUAUCCACAAUUCGAAGAAGGAGAAGGGAUGGCAGGGCUAACAUGGAACAUGAGGAUCACCCAUGUGCAA
[1]
  apparent Kd: 11.2 nM
[2]
  apparent Kd: 9.94 nM

## AGACUCCUAGCAGGAUAUGUUCAAGGAACAAAGAGAACAUGAGGAUCACCCAUGUACACAUAUGAACAGAAGGGCUGAAGAAAA
[1]
  apparent Kd: 8.24 nM
[2]
  apparent Kd: 6.66 nM

## AAUACAGCUACGGCCGCCACUUUAACUUGGUAUGGGUCCUUCACAAACAUGAGGAUCACCCAUGUAAGGACCGGGUAGCCUUGUU
Designed as: OFF switch for tryptophan, no ligand
  apparent Kd: 21.1 nM
Ligand present: tryptophan, designed as: OFF switch for tryptophan
  apparent Kd: 35 nM

## UCCUUGGAGUCAGGAUAUGUCGACAACGGAAUGACAGAAGGGACUUGGCAGCUUAAUUCUUCAGUACAUGAGGAUCACCCAUGU
[3]
  apparent Kd: 9.35 nM
[4]
  apparent Kd: 9.19 nM

## CAAUGGGAACCAUAUGUUUACAUGAGGAUCACCCAUGUUACAUAGGAUAUCUCGGUUGGGUUCGUAGAGAAGGAUGUAGAGUAG
[3]
  apparent Kd: 5.28 nM
[4]
  apparent Kd: 5.3 nM

## GGUCUACAUGAGGAUCACCCAUGUGAGUUCACGGCAGGAUAUGGGUGCCUUUUUAGGCUACCAGAAGGGCCCUCUG
[1]
  apparent Kd: 38.1 nM
[2]
  apparent Kd: 19.2 nM

## AAUAAGUUAGGAUAUUCAGGAGCAGCGCAAUGGUACGAGUCGAAGAAGGAACAUGAGGAUCACCCAUGUGAACC
[3]
  apparent Kd: 11.2 nM
[4]
  apparent Kd: 11.5 nM

## UGAAACUAGCCUAAGGAUAUAUAAGUGUGAACAUGAGGAUCACCCAUGUAUGGGAACAAGUGCUGAUAGAAGGUAGGAAUCUCCAA
[1]
  apparent Kd: 80.3 nM
[2]
  apparent Kd: 43.2 nM

## UAUAACGAAAGAGGAUAUAUCGGCCGUCUACGGAUAGAAGGCUUUCGCUAUGGCACUGAUGAUCUACAUGAGGAUCACCCAUGU
[3]
  apparent Kd: 7.91 nM
[4]
  apparent Kd: 7.19 nM

## CCUGCAGGUCAGGAUAUCAUAUCUGGCUAACUAUGAGAAGGGACAACAUGAGGAUCACCCAUGUGGUGAUAACA
[3]
  apparent Kd: 666 nM
[4]
  apparent Kd: 509 nM

## ACCCGCUCCUGAGGAUAUCCGGCAUGACAUGAGGAUCACCCAUGUGGGCUCGUGGAGGGAGUGCAGGAGAAGGCAGUAGGCGCU
[3]
  apparent Kd: 35.7 nM
[4]
  apparent Kd: 82.6 nM

## UCAUAUUAAGGCGAGGAUAUACACGAUCCCACAUGAGGAUCACCCAUGUUUUGAUCAUGCCCUGUGUAGAAGGCGCACCUACGGGA
[1]
  apparent Kd: 78.9 nM
[2]
  apparent Kd: 49.5 nM

## CUCGUGUGAGGAUAUUGAUCACAGGUCACGGUGCAGGAAUACAAGAAGGCACAUGAGGAUCACCCAUGUAACCG
[3]
  apparent Kd: 15.7 nM
[4]
  apparent Kd: 45 nM

## CUCGGAACAAUCGAUACCAGUUCUCAUGGAUUGCAGCAGUACAUGAGGAUCACCCAUGUAAACCCUUGGCAGCGAAGAACAAGAC
Designed as: OFF switch for theophylline, no ligand
  apparent Kd: 32.7 nM
Ligand present: theophylline, designed as: OFF switch for theophylline
  apparent Kd: 55.3 nM

## CUCACCUCGUGGAAGGAUAUACACUUUAGCACAUGAGGAUCACCCAUGUCCGCCGCAAAUCCUAGGUAGAAGGUCCGCAACAUUCG
[1]
  apparent Kd: 23.5 nM
[2]
  apparent Kd: 18 nM

## GAUUCACAUGAGGAUCACCCAUGUCAGGAUAUGACUUGAGCUGUCUCCGAUCGAGCCAUCAGAAGGGACUGGAA
[3]
  apparent Kd: 30 nM
[4]
  apparent Kd: 27.8 nM

## CCUCUCUUCCAGAAGGCUAUCCUAGCAUACGAUAGAGGAUAUGGACCACAAUACGGGUAGAGACACAUGAGGAUCACCCAUGUU
[1]
  apparent Kd: 72.4 nM
[2]
  apparent Kd: 185 nM

## GAAUAAAAUAUAAUAAGAAAACAUGAGGAUCACCCAUGUACAAGAAGGGAGAAACUUAACAUAACUCAGGAUAUUGUUAUAUCA
[1]
  apparent Kd: 28.9 nM
[2]
  apparent Kd: 22.2 nM
